This is an account of results in ChEMBL document CHEMBL1146278, “Design and synthesis of substrate-mimic inhibitors of mycothiol-S-conjugate amidase from Mycobacterium tuberculosis” (Bioorg Med Chem Lett, 2007).

Usually inhibition stands for the percentage by which the read-out fell short of the control.

The target in this assay is T1, Mycothiol S-conjugate amidase (Mycobacterium tuberculosis) (UniProt P9WJN1).
T1 sequence (whole entry): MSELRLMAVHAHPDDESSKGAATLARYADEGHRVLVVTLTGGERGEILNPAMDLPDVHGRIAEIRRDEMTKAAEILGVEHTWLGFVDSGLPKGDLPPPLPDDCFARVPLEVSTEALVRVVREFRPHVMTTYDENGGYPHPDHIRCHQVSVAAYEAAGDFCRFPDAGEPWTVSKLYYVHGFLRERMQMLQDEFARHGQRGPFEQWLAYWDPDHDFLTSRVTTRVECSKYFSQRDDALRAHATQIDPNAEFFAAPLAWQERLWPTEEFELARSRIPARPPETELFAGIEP
Put plainly: Inhibition of Mycobacterium tuberculosis MCA at 50 uM. A digest of the protocol:
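Recombinant MCA was assayed by fluorescence-detected HPLC, with mycothiol bimane (MSmB) or its cyclohexyl thioglycoside analog as substrate. Inhibitors were screened at 100 and 50 μM, and the reported values are at a final 50 μM. Each value is the mean of two experiments. Below 10% inhibition was scored as no inhibition.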
In the case of `CCCc1c(C(=O)N[C@H]2[C@@H](O[C@@H]3C[C@](O)(CO)C[C@@H](O)[C@H]3O)O[C@H](CO)[C@@H](O)[C@@H]2O)cnn1-c1cc(Cl)cc(Cl)c1`, the inhibition amounted to 26%.
As for `CC(C)S(=O)(=O)c1csc(C(=O)N[C@H]2[C@@H](O[C@@H]3C[C@](O)(CO)C[C@@H](O)[C@H]3O)O[C@H](CO)[C@@H](O)[C@@H]2O)c1Cl`, the figure is 11%.
The compound `CN(C)c1ccc(C(=O)N[C@H]2[C@@H](O[C@@H]3C[C@](O)(CO)C[C@@H](O)[C@H]3O)O[C@H](CO)[C@@H](O)[C@@H]2O)cc1` had an inhibition of 44%.
With `O=C(N[C@H]1[C@@H](O[C@@H]2C[C@](O)(CO)C[C@@H](O)[C@H]2O)O[C@H](CO)[C@@H](O)[C@@H]1O)c1ccc([N+](=O)[O-])cc1`, the inhibition is 15%.
As for `O=C(N[C@H]1[C@@H](O[C@@H]2C[C@](O)(CO)C[C@@H](O)[C@H]2O)O[C@H](CO)[C@@H](O)[C@@H]1O)c1cccnc1Sc1ccc(Cl)cc1`, the figure is 10%; as for `O=C(N[C@H]1[C@@H](O[C@@H]2C[C@](O)(CO)C[C@@H](O)[C@H]2O)O[C@H](CO)[C@@H](O)[C@@H]1O)c1ccc(C(F)(F)F)cc1`, 16%.
As for `O=C(N[C@H]1[C@@H](O[C@@H]2C[C@](O)(CO)C[C@@H](O)[C@H]2O)O[C@H](CO)[C@@H](O)[C@@H]1O)c1cccs1`, the figure is 13%; as for `O=C(N[C@H]1[C@@H](O[C@@H]2C[C@](O)(CO)C[C@@H](O)[C@H]2O)O[C@H](CO)[C@@H](O)[C@@H]1O)c1ccc2ccccc2c1`, 13%.
As for `Cc1onc(-c2c(F)cccc2Cl)c1C(=O)N[C@H]1[C@@H](O[C@@H]2C[C@](O)(CO)C[C@@H](O)[C@H]2O)O[C@H](CO)[C@@H](O)[C@@H]1O`, the figure is less than 10%; as for `O=C(N[C@H]1[C@@H](O[C@@H]2C[C@](O)(CO)C[C@@H](O)[C@H]2O)O[C@H](CO)[C@@H](O)[C@@H]1O)c1ccco1`, 15%; as for `O=C(N[C@H]1[C@@H](O[C@@H]2C[C@](O)(CO)C[C@@H](O)[C@H]2O)O[C@H](CO)[C@@H](O)[C@@H]1O)c1ccc2ccsc2c1`, less than 10%.
Compound `CCCSc1cc(C(=O)N[C@H]2[C@@H](O[C@@H]3C[C@](O)(CO)C[C@@H](O)[C@H]3O)O[C@H](CO)[C@@H](O)[C@@H]2O)ccn1` came in with an inhibition of 15%.
`O=C(N[C@H]1[C@@H](O[C@@H]2C[C@](O)(CO)C[C@@H](O)[C@H]2O)O[C@H](CO)[C@@H](O)[C@@H]1O)C1CC1` had an inhibition of 13%.
To `O=C(N[C@H]1[C@@H](O[C@@H]2C[C@](O)(CO)C[C@@H](O)[C@H]2O)O[C@H](CO)[C@@H](O)[C@@H]1O)c1ccncc1` belongs 46%.
